For one series, the system named is hGALR2. The series can be described thus: G protein pathway activation, HEK293 luciferase. The format is cell-based. The conditions noted are these: human GALR2, vs cGAL53. A digest of the protocol: (§1)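 HEK293 cells were transfected (Lipofectamine) with empty pcDNA3.1 or GALR plasmid (2 μg) plus CRE, NFAT-RE or SRE luciferase reporter. After 36 h, medium was replaced with serum-free medium containing test peptide, diluted in DMEM from a 1 mM water stock, for 12 h. Luciferase was read 48 h post-transfection. Technical triplicate; mean ± SD; 37 °C, 5% CO2.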

Another series concerns Gnaq. The experiment in a line: 2% DSS colitis in Gnaq cKO mice, overall. It is filed as in vivo, mouse. The conditions noted are these: Gnaq cKO (gut epithelial) mice, vs AAV control mice. A digest of the protocol: (§2)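 Male Arrb2fl/fl or Gnaqfl/fl mice (7–8 weeks) were fasted overnight, anaesthetised, and given 100 μL AAV8-Vil-cre or AAV8-Vil-null (1E+11 vg/mL) by catheter 4 cm into the colon. One week later they received 2% DSS in drinking water for 7 days. Read-outs were body weight, DAI, colon length, H&E, serum IL-6/IL-1β ELISA, and colonic Il6/Tnf/Il1b/Tgfb1/Tjp1/Ocln mRNA.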

For series [1], the system named is GALR2. The experiment in a line: SRE-luc luciferase. It is filed as cell-based. The conditions noted are these: HEK293, GALR2, luciferase, 12 h. A digest of the protocol: as §1
Series [2] relates to DSS-induced intestinal inflammation. The format is in vivo, chicken. A digest of the protocol: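 Forty 21-day-old male yellow-feathered broilers were split into control, DSS and two peptide groups under 24 h light, with free food and water. DSS groups were gavaged with […] of 4% DSS daily from day 21 to 29. Treated birds got 100 μL of 50 μM peptide i.p. daily. TNF-α, IL-1β and IL-6 were measured by ELISA in jejunum/ileum homogenates (1:9 w/v ice-cold PBS, pH 7.4; 5000 × g, 10 min, 4 °C).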

Series [3] in a line: Tolerability of peptide alone in healthy male mice, overall. The format is in vivo, mouse. Conditions: daily i.p. for six consecutive days. In outline: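 Healthy male mice received daily i.p. test peptide for six consecutive days alongside a saline-injected control group. Body weight, water intake, food intake and colon length were recorded.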
In series [4] the test system is GALR1. The experiment in a line: NFAT-luc luciferase. It is filed as cell-based. Conditions: HEK293, GALR1, luciferase, 12 h. A digest of the protocol: as §1
For series [5], the system named is GALR3. The experiment in a line: SRE-luc luciferase. The format is cell-based. Conditions: HEK293, GALR3, luciferase, 12 h. In outline: as §1
Series [6] deals with GALR2. The experiment in a line: NFAT-luc luciferase. The format is cell-based. Conditions: HEK293, GALR2, luciferase, 12 h. In outline:
as §1

For series [7], the system named is GALR2. The experiment in a line: CRE-luc luciferase. The format is cell-based. The conditions noted are these: HEK293, GALR2, luciferase, 12 h. In outline:
as §1

In series [8] the test system is GALR2. The experiment in a line: G protein versus β-arrestin2 signaling bias at GALR2. The format is cell-based.
The subject of a further series is mGALR2 mutants. The series can be described thus: Tango β-arrestin2 recruitment, binding-site mutants. It is filed as cell-based, mouse. Background: Activated receptors often draw arrestin, which recruitment assays turn into a signal.
For the next series, the system named is colon transcriptome. The experiment in a line: RNA-seq of colon tissue, DSS-induced colitis mice. The format is in vivo. Conditions: mouse colon. In outline:
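Total RNA was extracted from mouse colon with Trizol, sequenced on BGIseq500 and mapped to the mouse genome. Data were analysed in R and reported as mean ± SEM.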

In the next series the test system is ARRB2. The experiment in a line: 2% DSS colitis in Arrb2 cKO mice, overall. The format is in vivo, mouse. The conditions noted are these: Arrb2 cKO (gut epithelial) mice, vs AAV control mice. A digest of the protocol:
as §2

The test system of series [9] is GALR1. The series can be described thus: CRE-luc luciferase. The format is cell-based. Conditions: HEK293, GALR1, luciferase, 12 h. In outline:
as §1

Series [10] concerns GALR3. The experiment in a line: CRE-luc luciferase. The format is cell-based. The conditions noted are these: HEK293, GALR3, luciferase, 12 h. A digest of the protocol:
as §1

Series [11] concerns GALR3. The experiment in a line: NFAT-luc luciferase. The format is cell-based. The conditions noted are these: HEK293, GALR3, luciferase, 12 h. In outline: as §1
A further series concerns Caco2 cells. The series can be described thus: RT-qPCR cytokine expression, Caco2 cell inflammation model. The format is cell-based, human. Conditions: IL-1β + TNF-α.
Series [12] deals with GALR1. The series can be described thus: SRE-luc luciferase. The conditions noted are these: HEK293, GALR1, luciferase, 12 h. The format is cell-based. In outline:
as §1

The test system of the next series is DSS-induced colitis. The series can be described thus: DSS-induced colitis in wild-type mice, overall therapeutic efficacy. The format is in vivo, mouse. Conditions: chicken and mouse colitis models, overall statement.
The test system of the next series is mGALR2. The series can be described thus: G protein pathway activation, HEK293 luciferase. It is filed as cell-based. The conditions noted are these: mouse GALR2, vs cGAL53. In outline:
as §1

For series [13], the system named is GALR1. The conditions noted are these: cited from earlier work.
For series [14], the system named is GALR2. The conditions noted are these: cited from earlier work.
Series [15] relates to GALR3. Conditions: cited from earlier work.
For another series, the system named is TNBS-induced colitis. The conditions noted are these: rat acute TNBS colitis; cited from earlier work.

The values that follow come from article PMC12749109 (Nature Communications, 2025).

“Also recorded” adds a separate entry of the source.

For the substance “GWTLNSAGYLLGPHAVDNHRSFNDKHGFT-NH2 [cGAL29]”, the “activation of G protein pathways” value in the series on hGALR2 and in the series on mGALR2 was “more strongly than cGAL53” throughout. The “ability to alleviate weight loss, colon shortening, intestinal damage, inflammation” value in the series with Gnaq was “significantly reduced”. For the same substance, the “Gi (SRE-luc) activation” value with GALR2 [1] is given as “can activate”; in the series on GALR3 [5] it was “can activate”; in the series with GALR1 [12], “not GALR1”. Moreover, the “IBD-related symptoms in DSS-treated chickens” value in series [2] (chicken, 4% DSS oral gavage, daily i.p. peptide) was “ameliorated IBD-related symptoms in chickens, manifested as reductions of body weight loss, intestinal bleeding points and tissue damage”. In series [2] (chickens), the “expression of colonic inflammatory factors induced by DSS” value is on record as “reduced the expression of colonic inflammatory factors”. Besides, in series [3], the “body weight, water and food intake, colon length (tolerability)” value is “neither peptide affected body weight, water, and food intake, nor colon length, indicating good tolerability”. Besides, the “Gq (NFAT-luc) activation” value in the series with GALR1 [4] is listed as “not GALR1”; with GALR2 [6] it was “more robust activation; also recorded: can activate”; in the series on GALR3 [11], “can activate”. Also, the “Gs (CRE-luc) activation” value was “more robust activation; also recorded: can activate” in the series on GALR2 [7], “not GALR1” in the series with GALR1 [9] and “can activate” with GALR3 [10]. Besides, the “bias at GALR2” value in the series on GALR2 [8] is listed as “G protein-”. For the same substance, the “G protein activation / ARRB2 recruitment via GALR2” value in the series on GALR2 [8] (GALR2, overall statement) is given as “stronger activation of G protein signaling pathways via GALR2”. Further, in the series with mGALR2 mutants, the “β-arrestin2 recruitment after mutation of predicted unique binding sites” value was “affected”. Besides, in the series on colon transcriptome, the “DSS-changed pathways (KEGG)” value is listed as “significantly modulated”. Besides, the “expression levels of immune-related genes” value with colon transcriptome is recorded as “significantly reduced”. Moreover, the “therapeutic effects (weight loss, colon shortening, intestinal damage, inflammation)” value with ARRB2 is recorded as “significantly diminished; also recorded: negated the therapeutic effects”. The “concentration giving (similar) anti-inflammatory effect” value in the series with Caco2 cells amounted to 10 µM. Further, in the series on Caco2 cells (RT-qPCR), the “expression of Il6, Il23 and Tgfb1 induced by IL-1β and TNF-α” value is reported as “reduced”. In the series with DSS-induced colitis, the “alleviation of colitis / intestinal inflammation, overall” value is “alleviated intestinal inflammation symptoms in mouse colitis induced by DSS and TNBS”.

As to “galanin: biologically active neuropeptide of 29/30 amino acids, cited literature”, the affinity result in the series on GALR1 [13] is “high affinity”; in the series on GALR2 [14] it was “high affinity”; in the series with GALR3 [15] it was “lower affinity”. The “severity of colonic damage and inflammatory responses” value in the series with TNBS-induced colitis is “decreases inflammatory responses; also recorded: reduce the severity of colonic damage and inflammatory responses”.
